Measurements: ChEMBL document CHEMBL1121474, “Peptidoaminobenzophenones, a novel class of ring-opened derivatives of 1,4-benzoidazepines” (J Med Chem, 1980)

Tests used:
[1] = species on record: Mus musculus; assay: Minimum effective dose (MED) required for the potentiation of thiopental sodium induced loss of the righting reflex; format: functional; settings: read-out: MED
Method in brief: (§1)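 Five mice per group dosed orally; 60 min later challenged with thiopental sodium 35 mg/kg intravenously. Minimum effective dose potentiating thiopental-induced anesthesia determined.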

[2] = species on record: Mus musculus; assay: Dose required to prevent convulsion and death in 50% of mice during a 2 hr observation was obtained by graphical interpolation anti-pentylenetetrazole; format: functional
Method in brief: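 Groups of five mice dosed orally, then challenged 60 min later with 125 mg/kg pentylenetetrazol subcutaneously. ED50 = dose preventing convulsion and death in 50% of animals over a 2 h observation, by graphical interpolation.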

[3] = (§2) Lethal dose (LD50) required to inhibit the spontaneous motor activity.; format: toxicity, organism-based; settings: mouse, in vivo
Method in brief: (§3)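 Acute oral toxicity in mice, groups of one to three animals, deaths assessed on day 7 after administration. LD50 by graphical interpolation.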

[4] = species on record: Mus musculus; assay: Effective dose required for 50% reduction of the control response was obtained by graphical interpolation rotarod performance; format: functional
Method in brief: (§4)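 Oral dosing in mice; rod rotating at 5 rpm tested at 60 min after dosing, counting animals falling off within 2 min. ED50 by graphical interpolation.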

[5] = species on record: Mus musculus; assay: Effective dose required for 50% reduction of the control response in mice was obtained by graphical interpolation rotarod performance; format: functional; method in brief: as §4
[6] = Lethal dose (LD50) required to inhibit the spontaneous motor activity; format: toxicity, organism-based; settings: mouse, in vivo; method in brief: as §3
[7] = species on record: Mus musculus; assay: Antifighting activity was measured by the antagonism against foot-shock induced fighting; format: functional
Method in brief: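 Mice dosed orally; pairs confined under inverted glass enclosure and given foot shock (5 Hz, 2 ms, DC 50 V); pairs with 15-20 fighting episodes in 3 min selected. Five pairs per dose; responses counted before and at 60 min after dosing. ED50 (50% inhibition) by graphical interpolation.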

[8] = tested on: Mus musculus; assay: Spontaneous motor activity of mice was estimated after 60 minutes of oral administration.; format: functional; parameters: unit not given here
Method in brief: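 Oral dosing in mice; activity quantitated with an activity meter over 10 min starting 60 min after dosing. Five groups of three mice per dose.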

[9] = species on record: Mus musculus; assay: Minimum effective dose (MED) required for the potentiation of thiopental sodium induced loss of the righting reflex (Students t test).; format: functional; settings: read-out: MED; method in brief: as §1
[10] = tested on: Mus musculus; assay: as §2; format: functional; method in brief: as §3

Structure (SMILES) | minimal effective dose [1] | ED50 [2] | LD50 [3] | ED50 [4] | ED50 [5] | LD50 [6] | ED50 for inhibition of foot-shock induced fighting [7] | Activity [8] | minimal effective dose [9] | LD50 [10]
NCC(=O)NCC(=O)Nc1ccc(Cl)cc1C(=O)c1ccccc1Cl | 10 mg/kg | 22 mg/kg | > 1000 mg/kg | > 100 mg/kg | – | – | – | – | – | –
NCC(=O)NCC(=O)Nc1ccc(Cl)cc1C(=O)c1ccccn1 | – | 2.8 mg/kg | – | 59.5 mg/kg | – | – | – | – | – | –
NCC(=O)NCC(=O)Nc1ccc(Cl)cc1C(=O)c1ccccc1 | 25 mg/kg | 14.1 mg/kg | – | – | 52.4 mg/kg | > 1000 mg/kg | 14.6 | – | – | –
CCN(CC)CCN(C(=O)CNC(=O)CN)c1ccc(Cl)cc1C(=O)c1ccccc1 | 5 mg/kg | 5.7 mg/kg | > 1000 mg/kg | > 100 mg/kg | – | – | – | – | – | –
CN(C(=O)CNC(=O)[C@H](N)Cc1ccccc1)c1ccc(Cl)cc1C(=O)c1ccccc1Cl | 10 mg/kg | 4.8 mg/kg | > 1000 mg/kg | 77.1 mg/kg | – | – | 20.4 | >50 | – | –
CCN(CC)CCN(C(=O)CNC(=O)CN)c1ccc(Cl)cc1C(=O)c1ccccc1F | – | 1.98 mg/kg | > 1000 mg/kg | 50.8 mg/kg | – | – | 9.4 | 25 | – | –
CC(C)N(C(=O)CNC(=O)CN)c1ccc(Cl)cc1C(=O)c1ccccc1 | – | 15.8 mg/kg | – | > 100 mg/kg | – | > 1000 mg/kg | – | – | – | –
CN(C(=O)CNC(=O)[C@@H](N)Cc1ccccc1)c1ccc(Cl)cc1C(=O)c1ccccc1Cl | 1 mg/kg | 1 mg/kg | > 1000 mg/kg | 52.2 mg/kg | – | – | 10.2 | >50 | – | –
CC(C)C(N)C(=O)NCC(=O)N(C)c1ccc(Cl)cc1C(=O)c1ccccc1Cl (stereo unspecified) | – | 1.6 mg/kg | 750 mg/kg | > 100 mg/kg | – | – | – | >25 | – | –
CN(C(=O)CNC(=O)C(N)Cc1ccccc1)c1ccc(Cl)cc1C(=O)c1ccccc1 (stereo unspecified) | 5 mg/kg | 3.9 mg/kg | > 1000 mg/kg | 70.7 mg/kg | – | – | 15.1 | 23.4 | – | –
CC(C)CC(N)C(=O)NCC(=O)Nc1ccc(Cl)cc1C(=O)c1ccccc1 (stereo unspecified) | 25 mg/kg | 15.9 mg/kg | > 1000 mg/kg | > 100 mg/kg | – | – | – | – | – | –
CN(C(=O)CNC(=O)CN)c1ccc(Cl)cc1C(=O)c1ccccc1F | 0.1 mg/kg | 0.3 mg/kg | > 1000 mg/kg | 16.7 mg/kg | – | – | 1.6 | 3.1 | – | –
CCc1cc(C(=O)c2ccccc2)c(NC(=O)CNC(=O)CN)s1 | – | > 100 mg/kg | – | > 100 mg/kg | – | – | – | – | – | –
CC(C)C(N)C(=O)NCC(=O)N(C)c1ccc(Cl)cc1C(=O)c1ccccc1 (stereo unspecified) | 10 mg/kg | 3.4 mg/kg | > 1000 mg/kg | 73.5 mg/kg | – | – | 21.5 | >50 | – | –
CC(N)C(=O)NCC(=O)Nc1ccc(Cl)cc1C(=O)c1ccccc1 (stereo unspecified) | – | – | > 1000 mg/kg | – | – | – | – | – | – | –
CN(C(=O)CNC(=O)C(N)Cc1ccccc1)c1ccc(Cl)cc1C(=O)c1ccccc1Cl (stereo unspecified) | 5 mg/kg | 1.6 mg/kg | > 1000 mg/kg | 37.5 mg/kg | – | – | 17.1 | 5.5 | – | –
CC(C)C(N)C(=O)NCC(=O)Nc1ccc(Cl)cc1C(=O)c1ccccc1 (stereo unspecified) | – | 27.4 mg/kg | > 1000 mg/kg | > 100 mg/kg | – | – | – | – | – | –
CN(C(=O)CNC(=O)CN)c1ccc(Cl)cc1C(=O)c1ccccc1 | 2.5 mg/kg | 1 mg/kg | 750 mg/kg | 29.4 mg/kg | – | – | 10.5 | 15.1 | – | –
NC(C(=O)NCC(=O)Nc1ccc(Cl)cc1C(=O)c1ccccc1)c1ccccc1 (stereo unspecified) | – | 27.4 mg/kg | > 1000 mg/kg | > 100 mg/kg | – | – | – | – | – | –
CNC1=Nc2ccc(Cl)cc2C(c2ccccc2)=[N+]([O-])C1 [CHLORDIAZEPOXIDE] | – | 2.71 mg/kg | – | 82.3 mg/kg | – | – | – | 56.09 | 2.5 mg/kg | 1080 mg/kg
CN1C(=O)CN=C(c2ccccc2)c2cc(Cl)ccc21 [DIAZEPAM] | – | – | – | 17.7 mg/kg | – | – | – | 8.45 | 0.5 mg/kg | –
CN(C(=O)CNC(=O)CN)c1ccc(Cl)cc1C(=O)c1ccccc1Cl [LORZAFONE ANHYDROUS] | 0.5 mg/kg | 0.56 mg/kg | > 1000 mg/kg | 35.4 mg/kg | – | – | 3.2 | 1.4 | – | –
